# Test results reported in article PMC3832139 (Cancer chemotherapy and pharmacology, 2013).
# Read-outs that look alike come from different tables or passages of the source.
# What was measured:
# [1] = test system: MM.1R cells; experiment: MTT cytotoxicity assay; format: cell-based, human
# [2] = test system: MM.1S cells; experiment: Cleaved caspase-3 immunocytochemistry; format: cell-based, human; details: for cells positive for cleaved caspase-3: one hour, non-treated 5.9%
# [3] = test system: MM.1R cells; experiment: Cleaved caspase-3 immunocytochemistry; format: cell-based, human
# [4] = test system: MM.1R xenografts; format: in vivo, mouse
# [5] = test system: MM.1R xenografts; experiment: Immunohistochemistry of MM.1R tumors; format: in vivo, mouse; details: 50 mg/kg s.c. 3 times weekly
# Outline: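 Mice bearing s.c. MM.1R flank xenografts (randomized at 100–125 mm³) got test compound 50 mg/kg s.c. or acidified sterile water vehicle, 3 times weekly for 3 weeks. Frozen 4 μm tumor sections were stained with rat anti-mouse CD31; paraffin 5 μm sections were stained overnight with anti-PCNA (PC10). HRP streptavidin-biotin, hematoxylin counterstain, mouse IgG negative control. PCNA labeling index: % positive nuclei over 500 cells, ten 40x fields; SD, n=8.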
# [6] = test system: MM.1S and MM.1R cells; experiment: Western blot of signaling pathways; format: cell-based, human; details: for phospho-p70 S6 kinase: MM.1R cells, data not shown; for phosphorylation of AKT, MDM2, and ERK: MM.1S and MM.1R cells, 10 μM
# [7] = test system: HIF-1α in MM.1R cells; experiment: Hypoxic HIF-1α stabilization, Western blot; format: cell-based, human; details: 1% oxygen, 4 hours
# [8] = test system: HIF-1α in RPMI 8226 cells; experiment: Hypoxic HIF-1α stabilization, Western blot; format: cell-based, human; details: RPMI 8226, 1% oxygen, 4 hours, 20 and 40 μM
# [9] = human, in vivo
# [10] = relapsed or refractory MM patients, Phase I
# [11] = test system: MM.1S cells; experiment: MTT cytotoxicity assay; details: read-out: IC50 (cytotoxicity, MTT)
# [12] = cited from earlier work
# [13] = test system: RPMI 8226 cells; experiment: MTT cytotoxicity assay; format: cell-based; details: Homo sapiens, RPMI-8226, 48 h, read-out: IC50 (cytotoxicity, MTT)
# [14] = test system: phospho-AKT in CD138+ MM cells; experiment: Phospho-AKT flow cytometry of patient bone marrow CD138+ MM cells; format: in vivo, human; details: patient 002 CD138+ cells before dosing, 10 μM ex vivo, 30 minutes
# [15] = Prodrug cleavage and preclinical pharmacokinetics; format: in vitro ADME
# [16] = test system: p110β; details: cited from earlier work
# [17] = test system: p110γ; details: cited from earlier work
# [18] = test system: p110δ; details: cited from earlier work
# [19] = Solubility
# [20] = Pharmacokinetics in MM patients, Phase I study of SF1126; details: MM patients given SF1126 infusion, dose levels 90–570 mg/m^2
molecule,measurement,setting,value
N=C(N)NCCC[C@H](NC(=O)CCC(=O)OC[N+]1(c2cc(=O)c3cccc(-c4ccccc4)c3o2)CCOCC1)C(=O)NCC(=O)N[C@@H](CC(=O)O)C(=O)N[C@@H](CO)C(=O)[O-] [SF1126],IC50,"[1]; read-out: IC50 (cytotoxicity, MTT), 48 hours, sigmoidal dose-response fit",11.7 µM
same,increase in cleaved caspase-3 over non-treated cells,[2]; 5 μM,1.4 fold
same,cells positive for cleaved caspase-3,[2]; 5 μM,8.3%
same,increase in cleaved caspase-3 over non-treated cells,[2]; 50 μM,1.9 fold
same,cells positive for cleaved caspase-3,[2]; 50 μM,11.4%
same,increase in caspase 3 cleavage,[3]; 5 μM,3 fold
same,increase in caspase 3 cleavage,[3]; 50 μM,2.7 fold
same,mean tumor volume relative to controls (fold less),"[4]; 50 mg/kg s.c. 3 times weekly for 3 weeks, by 34 days",approximately eightfold
same,untoward effects in mice,"[4]; mouse, in vivo",No untoward effects
same,PCNA-positive proliferating cells (labeling index),"[5]; controls 25%, n=8, p<0.02",7%
same,CD31 microvessel density,"[5]; n=8, p<0.007",striking decrease
same,expression of survivin,[6],not affected
same,phospho-p70 S6 kinase,[6],decreased
same,"phosphorylation of AKT, MDM2, and ERK",[6],significantly decreased
same,HIF-1α accumulation under hypoxic conditions,[7],blocked
same,HIF-1α expression under hypoxic conditions,[8],abrogated
same,clearance of SF1126,[9],rapidly cleared post-infusion
same,effect on disease progression,[10],did not appear to modify disease progression
same,IC50,"[11]; MM.1S, 48 hours, sigmoidal dose-response fit",8.89 µM
RADS [SF1326],rate of cleavage to SF1101,[12],same rate as SF1126
O=c1cc(N2CCOCC2)oc2c(-c3ccccc3)cccc12 [LY294002],IC50,"[1]; Homo sapiens, 48 h, read-out: IC50 (cytotoxicity, MTT)",9.04 µM
same,IC50,[13],5.83 µM
same,"endogenous downstream AKT phosphorylation, ex vivo treatment",[14],did not suppress
same,phospho-p70 S6 kinase,[6],decreased
same,"phosphorylation of AKT, MDM2, and ERK",[6],significantly decreased
same,plasma half-life,[15],does not have a measurable plasma half-life
same,solubility,[19],only soluble in 100% DMSO
same,IC50,"[11]; Homo sapiens, MM1.S, 48 h",7.17 µM
same,t1/2 of active SF1126 hydrolysis product,[20],1.1 to 1.5 h
